Compound activity as filed in PubChem BioAssay.
Most compounds without a hit are left out; they make up all but 2.5% or so of the library.
MBD2 DNA inh = MBD2-methylated oligo binding inhibition. Q9UBB5. 370,000 tested, 0.31% active. inhibition, % at 4.4 µM. TR-FRET, MBD2 binding to methylated oligonucleotide; in the data active = inhibition above about 13%
Target sequence (Q9UBB5 whole entry, looked up): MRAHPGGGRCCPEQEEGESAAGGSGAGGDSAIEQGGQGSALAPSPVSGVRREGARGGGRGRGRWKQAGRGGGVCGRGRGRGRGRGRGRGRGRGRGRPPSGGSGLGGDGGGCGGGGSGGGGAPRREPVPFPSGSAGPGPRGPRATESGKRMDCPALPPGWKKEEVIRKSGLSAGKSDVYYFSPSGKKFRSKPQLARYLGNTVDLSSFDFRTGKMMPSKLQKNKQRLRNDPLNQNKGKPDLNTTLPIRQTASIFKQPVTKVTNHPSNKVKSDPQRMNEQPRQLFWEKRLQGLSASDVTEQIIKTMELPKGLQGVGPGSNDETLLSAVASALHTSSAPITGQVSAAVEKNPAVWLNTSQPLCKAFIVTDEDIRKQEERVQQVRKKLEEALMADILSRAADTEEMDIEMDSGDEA
UHRF1 binding = UHRF1 methyl-DNA binding inhibition. UHRF1 binding to methylated oligo, TR-FRET. inhibition, % at 4.4 µM. Q96T88. 370,000 tested, 0.75% active; in the data active = inhibition above about 21%;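 also: UHRF1 SRA domain binding a hemimethylated CpG hairpin DNA probe; 0% = median of test compound wells and 100% = reference inhibitor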
DNMT1 inh = inhibitors of human DNMT1 | P26358 | DNMT1 molecular beacon, Hinp1I cleavage, fluorescence | inhibition (reported as % activation of signal), % at 10 µM | 360,000 tested, 0.83% active | AID 588458; in the data active = inhibition above about 50%
SUMO1 PPI mod = alters human SUMO1 binding to SIM partners | SUMO1 binding to a labelled peptide, TR-FRET, 1 h | inhibition, % at 20 µM | 360,000 tested, 0.33% active; in the data active = inhibition above about 37%
Target sequence (P63165 whole entry, looked up): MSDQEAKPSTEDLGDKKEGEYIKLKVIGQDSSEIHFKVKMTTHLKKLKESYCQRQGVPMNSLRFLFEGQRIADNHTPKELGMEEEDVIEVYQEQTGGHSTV
Pemphigus Ab inh = human desmoglein-3 autoantibody binding inhibition; binding (percent of control), % at 10 µM; DSG3-coupled beads, scFv-anti-DSG3-GFP binding, flow cytometry; stronger effect = lower value; P32926; 310,000 tested, 0.48% active;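 active = binding more than 3 SD below its plate's average and above zero; inconclusive = below that plate limit but binding exactly zero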;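 also: hits lower antibody fragment binding to DSG3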
HCV NS3 hel inh = HCV NS3 helicase inhibition. NS3 helicase DNA unwinding, Cy5 molecular beacon fluorescence. inhibition, % at 10.9 µM. 290,000 tested, 0.56% active. AID 1800;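 active = inhibition above the mean of all tested compounds plus 3 SD, set per campaign, cut at about 35% in these data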;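 also: 0% = DMSO wells and 100% = thioflavine S control wells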
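Test system: hepatitis C virus NS3 helicase domain fragment enzyme. Also added: annealed dual-labelled DNA beacon duplex, ATP-started. Timing: 60 min unwinding reaction at 25 °C after ATP addition. Technique: Cy5 fluorescence. Measure: % inhibition of unwinding.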
Numbers without * were called inactive; ? = inconclusive; / = no result given.

SMILES	MBD2 DNA inh	UHRF1 binding	DNMT1 inh	SUMO1 PPI mod	Pemphigus Ab inh	HCV NS3 hel inh
Cc1ccc(C(=O)Nc2nnc(CC(=O)N/N=C/c3ccc(O)c(O)c3)s2)cc1	3.0	3.8	15.1	95.8*	85.9	15.9
CC(=O)Nc1ccc(NC(=O)Oc2ccccc2)cc1	0.5	0.1	-1.9	1.6	100.0	-11.4
CCS(=O)(=O)C1C(=O)N(C)C(S(=O)(=O)CC)C(=O)N1C (stereo not given)	0.8	1.0	2.3	2.6	100.2	/
CCOC(=O)c1c(-c2ccc(C)cc2)csc1NC(=O)c1ccc(N2C(=O)CCC2=O)cc1	1.7	0.6	-2.7	16.3	98.4	-0.3
Cc1ccc(/C=N/NC(=O)c2cccc(NC(=O)c3ccccc3C)c2)o1	0.7	-3.9	-3.0	12.0	105.0	2.3
COc1ccc(NC(=O)C2CCCN(C(=O)NC3CCCCC3)C2)cc1OC (stereo not given)	-6.0	4.4	-0.2	-1.5	98.3	-1.2
CCN1CCCC1CNC(=O)c1cc2c(-c3ccc(Cl)cc3)nn(C)c2s1 (stereo not given)	/	/	17.5	-10.5	117.6	-60.0
Cc1cc(O)c(C(=O)/C=C/c2ccc(C(C)C)cc2)c(=O)o1	-2.5	-1.2	15.6	5.7	89.0	29.1
Cc1ccccc1NC(=O)NNC(=O)CCc1ccccc1	-3.5	0.0	-0.3	1.3	98.4	-2.6
CC(C)NC(=O)c1cc2c(-c3ccc(Cl)cc3)nn(C)c2s1	1.6	-2.1	4.7	-1.0	72.9*	-0.1
O=C(O)c1cccn2c(=O)c3ccccc3nc12	10.8	20.7*	10.0	-0.9	94.2	3.6
O=C(N/N=C/c1ccncc1)c1cc2c(ccc3ccccc32)o1	5.1	-4.2	-0.9	52.5*	/	-13.7
COC(=O)c1[nH]c2ccc(C)cc2c1NC(=O)CN1CCN(c2ccccc2)CC1	-3.8	-2.3	-3.6	-6.5	105.2	-18.8
COc1ccc(CNC(=O)c2ccc(-c3ccccc3)cc2)cc1OC	4.0	3.6	1.4	3.8	76.2*	-13.1
Cc1nnsc1C(=O)NNS(=O)(=O)c1cc(C(F)(F)F)cc(C(F)(F)F)c1	0.1	3.1	-0.4	2.3	/	0.9
O=C(NCCCN1CCOCC1)c1ccc2c(=O)n(Cc3ccccc3)c(=S)[nH]c2c1	0.3	-2.4	0.2	-0.5	108.3	-59.2
CC1(C)NC(=O)N(CCOCCOc2ccccc2-c2ccccc2)C1=O	0.7	27.8*	18.1	0.3	104.8	2.7
COc1cc(-c2cnc3c(NC=O)cc(-c4ccc(C)cc4)cn23)cc(OC)c1OC	5.8	1.6	-4.6	-10.9	/	/
CCn1c(=O)n(CC)c2cc(N3CCCC3)c(NC(=O)c3ccccc3C)cc21	9.0	22.9*	0.8	-4.0	102.6	1.1
CCOc1ccc(CNCCc2ccc(S(N)(=O)=O)cc2)cc1	1.1	2.4	0.5	2.8	108.9	-7.1
CCC(Sc1nc2cc(OC)c(OC)cc2c(=O)n1Cc1ccc(OC)cc1)C(=O)NCCOC (stereo not given)	-2.3	23.3*	-1.1	1.7	103.0	2.3
COc1cccc(C2C(C(C)=O)=C(C)Nc3ncnn32)c1 (stereo not given)	/	/	1.1	38.1*	120.3	-1.9
O=C(Cc1ccsc1)NCC(c1ccco1)N1CCCCC1 (stereo not given)	-5.6	25.1*	-2.4	1.3	101.1	2.2
O=C(CSc1nc2c(cnn2-c2ccc(F)cc2)c(=O)[nH]1)Nc1nccs1	-1.9	1.3	1.4	8.2	93.3	4.9
Cc1ccc(C(=O)Nc2cc(C)c(OCC(=O)N3CCOCC3)c(C)c2)cc1	-2.8	-0.9	6.4	0.8	105.8	7.3
SMILES	MBD2 DNA inh	UHRF1 binding	DNMT1 inh	SUMO1 PPI mod	Pemphigus Ab inh	HCV NS3 hel inh
CO/N=C(/C(=O)N[C@@H]1C(=O)N2C(C(=O)O)=CCS[C@H]12)c1cnc(N)s1	/	/	97.8*	105.8*	/	14.5
Cc1ccc(Cn2cc(CN3CC(N4CCN(CCN(C)C)CC4)CS3(=O)=O)nn2)cc1 (stereo not given)	7.4	18.4	/	-12.3	/	/
Cc1oc(CC(C)C)cc1C(N)=O	5.3	26.3*	-1.2	2.2	99.9	-10.7
CCNC(=S)NNC(=O)C1CCCCC1	0.1	-0.3	6.1	0.5	/	-1.9
CC(=O)c1ccc(COC(=O)Cc2ccc([N+](=O)[O-])cc2)cc1	-1.6	1.7	0.4	-21.0	97.1	7.0
N#C/C(=C\c1c(N2CCCCC2)nc2ccccn2c1=O)C(=O)NCc1ccco1	-2.6	8.9	7.9	-15.2	45.3	13.4
O=C(Nc1ccc2c(c1)C(=O)NC2=O)c1ccc2ncsc2c1	-2.0	-1.0	-1.4	41.7*	100.7	6.4
CC(=O)C1=C(O)C(=O)OC1c1ccc(Cl)cc1 (stereo not given)	-1.0	2.7	-2.0	-9.7	76.5*	-2.7
COc1cc(NC(=O)CSCC(=O)Nc2cccc(C(F)(F)F)c2)c(Cl)cc1Cl	7.5	3.5	-2.7	44.3*	100.9	-11.1
O=C(CCN1C(=O)/C(=C\c2ccccc2)SC1=S)NNC(=O)c1cccnc1	-2.5	-1.0	-2.4	-12.1	72.0*	-2.2
N#Cc1ccccc1NC(=O)c1ccc2c(Cl)c3c(nc2c1)CCCC3	-1.1	4.0	-5.2	-7.1	92.8*	-3.0
CCOc1cc(OCC)cc(C(=O)N2CCC[C@H]2C(=O)N2CCC[C@H]2C(=O)N(C)Cc2ccccc2)c1	-0.1	-1.4	/	58.6*	/	/
N#Cc1cc(Sc2ccccn2)c(Sc2ccccn2)cc1C#N	1.7	1.4	-0.5	-8.1	72.6*	2.5
Cc1ccccc1CN(C)CC(=O)Nc1c(C)cccc1C(C)C	-0.1	1.8	-2.0	-1.1	111.2	-8.9
CC(=O)c1ccccc1NS(=O)(=O)c1cccc2nonc12	-2.3	0.2	1.3	-18.8	105.4	15.1
COC(=O)c1sc2nc3c(cc2c1N)C(=O)CC(C)(C)C3	-0.1	0.5	7.1	-13.5	83.2*	1.3
N#Cc1cn(CC(=O)NCc2cccnc2)c2ccccc12	2.0	0.9	4.2	1.5	98.7	3.5
COc1ccccc1NC(=O)CSc1nnnn1Cc1ccccc1	-1.7	5.3	-2.1	1.3	115.8	2.0
CN1CCc2nc3ccccc3c(C(=O)OCC(=O)N(CCC#N)c3ccccc3)c2C1	-2.7	-3.0	-21.7	-7.7	118.0	-5.3
COc1cc(/C=C(\C#N)c2nc3ccccc3s2)cc([N+](=O)[O-])c1O	-4.5	1.4	0.5	12.1	74.8	35.7
COc1ccc(Cn2c(-c3ccco3)nc3c(c(=O)c4ccccc4n3C)c2=O)cc1	9.5	0.6	15.9	45.0*	/	21.2
O=C(CSc1nc(-c2ccccc2Cl)ns1)c1ccc(Cl)cc1	3.3	32.0*	3.0	0.8	/	5.8
O=C(/C=C/c1ccccc1)C1C(=O)c2ccccc2C1=O	-3.5	-4.3	2.6	-4.2	108.2	25.3
